# Assay results taken from ChEMBL document CHEMBL1649147, “Antistaphylococcal activity of dihydrophthalazine antifolates, a family of novel antibacterial drugs” (2009).
# Assays:
# Staphylococcus aureus [1] = experiment: Antibacterial activity against methicillin-resistant Staphylococcus aureus ATCC 43300 by broth macrodilution method; assay type: functional; settings: ATCC43300
# [2] = tested on: Staphylococcus epidermidis; experiment: Antibacterial activity against coagulase-negative Staphylococcus epidermidis 057 after 10 passages in MBH without antibiotic by agar dilution method; assay type: functional
# Outline: (§1)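 After drug-selective serial passage, selected clones were passaged 10 times in antibiotic-free MHB. MICs were then redetermined, and the change is expressed as log2 dilution steps.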
# Staphylococcus aureus [3] = experiment: Antibacterial activity against methicillin-resistant Staphylococcus aureus by agar dilution method; assay type: functional
# Outline: (§2)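 Agar dilution on Mueller-Hinton agar per CLSI guidelines. S. aureus ATCC 29213 and E. faecalis ATCC 29212 were run with each set, and test MICs were accepted only when the control strains fell within acceptable ranges.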
# Staphylococcus aureus [4] = experiment: Antibacterial activity against Staphylococcus aureus 505 assessed as change in MIC by agar dilution method after serial passages in presence of antibiotic relative to control; assay type: functional
# Outline: (§3)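 Serial passage under drug. Inoculum was ~1 × 10^6 CFU/ml from overnight MHA growth, in 1 ml MHB at 35°C for 24 h. Drug ranged from 4 log2 steps above to 3 log2 steps below the MIC. […] MIC change is given as log2 steps.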
# [5] = tested on: coagulase-negative staphylococci; experiment: Antibacterial activity against methicillin-resistant coagulase-negative staphylococci by agar dilution method
# Staphylococcus aureus [6] = experiment: Antibacterial activity against vancomycin-resistant Staphylococcus aureus VRS1 assessed as change in MIC by agar dilution method after serial passages in the absence of antibiotic relative to control; assay type: functional
# Outline: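 Clones from the end of drug passage were transferred 10 times in MHB without antibiotic, then retested by agar dilution. MIC change is expressed as log2 dilution steps.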
# Staphylococcus aureus [7] = experiment: Antibacterial activity against Tmp-susceptible coagulase-negative Staphylococcus aureus by agar dilution method; assay type: functional
# Outline: (§4)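 MICs by agar dilution on Mueller-Hinton agar following CLSI guidelines. S. aureus ATCC 29213 and E. faecalis ATCC 29212 were run as quality controls with each set, and test-strain MICs were kept only if control MICs fell within acceptable ranges.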
# Staphylococcus aureus [8] = experiment: Antibacterial activity against methicillin-susceptible Staphylococcus aureus ATCC 29213 after 50 passages by agar dilution method; assay type: functional; settings: ATCC29213
# Outline: (§5)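 Daily serial passage for up to 50 days at 35°C for 24 h in 1 ml MHB. […] Each transfer used 10 µl from the tube nearest the MIC (1–2 dilutions below) with the same turbidity as the drug-free control. […] MICs were measured by agar dilution, with changes given as log2 steps.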
# [9] = tested on: coagulase-negative staphylococci; experiment: Antibacterial activity against Tmp-resistant coagulase-negative staphylococci by agar dilution method
# [10] = tested on: Staphylococcus epidermidis; experiment: Antibacterial activity against methicillin-resistant coagulase-negative Staphylococcus epidermidis 074 by broth macrodilution method; assay type: functional
# [11] = tested on: Staphylococcus epidermidis; experiment: Antibacterial activity against methicillin-resistant, vancomycin-intermediate coagulase-negative Staphylococcus epidermidis 225 by agar dilution method; assay type: functional; outline: as §2
# [12] = tested on: Staphylococcus epidermidis; experiment: Antibacterial activity against coagulase-negative Staphylococcus epidermidis 051 assessed as change in MIC by agar dilution method after serial passages in the absence of antibiotic relative to control; assay type: functional; outline: as §1
# Staphylococcus aureus [13] = experiment: Antibacterial activity against vancomycin-resistant Staphylococcus aureus VRS1 by broth macrodilution method; assay type: functional
# Outline: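 Michigan VRSA strain, one of 12 staphylococci later used in time-kill studies. MIC was determined by broth macrodilution and reported in μg/ml.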
# [14] = tested on: Staphylococcus epidermidis; experiment: Antibacterial activity against methicillin-resistant coagulase-negative Staphylococcus epidermidis 345 by broth macrodilution method; assay type: functional
# Staphylococcus aureus [15] = experiment: Antibacterial activity against methicillin-susceptible Staphylococcus aureus by agar dilution method; assay type: functional; outline: as §2
# [16] = tested on: Staphylococcus epidermidis; experiment: Antibacterial activity against coagulase-negative Staphylococcus epidermidis 225 assessed as change in MIC by agar dilution method after serial passages in presence of antibiotic relative to control; assay type: functional; outline: as §3
# [17] = tested on: Staphylococcus epidermidis; experiment: Antibacterial activity against methicillin-resistant, Linezolid non-susceptible coagulase-negative Staphylococcus epidermidis 345 by agar dilution method; assay type: functional
# [18] = tested on: coagulase-negative staphylococci; experiment: Antibacterial activity against methicillin-susceptible coagulase-negative staphylococci by agar dilution method
# [19] = tested on: Staphylococcus epidermidis; experiment: Antibacterial activity against coagulase-negative Staphylococcus epidermidis 057 by agar dilution method; assay type: functional
# Outline: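 Agar dilution MIC determined on Mueller-Hinton agar following CLSI guidelines. S. aureus ATCC 29213 and Enterococcus faecalis ATCC 29212 were run as quality controls with each set, and test MICs were accepted only when the control MICs fell within acceptable ranges. Test organism was a coagulase-negative S. epidermidis strain.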
# [20] = tested on: Staphylococcus epidermidis; experiment: Antibacterial activity against coagulase-negative Staphylococcus epidermidis 225 assessed as change in MIC by agar dilution method after serial passages in the absence of antibiotic relative to control; assay type: functional; outline: as §1
# [21] = tested on: Staphylococcus epidermidis; experiment: Antibacterial activity against coagulase-negative Staphylococcus epidermidis 197 assessed as change in MIC by agar dilution method after serial passages in presence of antibiotic relative to control; assay type: functional; outline: as §3
# Staphylococcus aureus [22] = experiment: Antibacterial activity against methicillin-resistant Staphylococcus aureus 145 by broth macrodilution method; assay type: functional
# Staphylococcus aureus [23] = experiment: Antibacterial activity against Staphylococcus aureus 145 assessed as change in MIC by agar dilution method after serial passages in presence of antibiotic relative to control; assay type: functional; outline: as §3
# Staphylococcus aureus [24] = experiment: Antibacterial activity against methicillin-susceptible, vancomycin-intermediate Staphylococcus aureus 505 after 50 passages by agar dilution method; assay type: functional; outline: as §5
# [25] = tested on: coagulase-negative staphylococci; experiment: Antibacterial activity against Tmp-susceptible coagulase-negative staphylococci by agar dilution method
# [26] = tested on: Staphylococcus epidermidis; experiment: Antibacterial activity against coagulase-negative Staphylococcus epidermidis 057 assessed as change in MIC by agar dilution method after serial passages in the absence of antibiotic relative to control; assay type: functional; outline: as §1
# Staphylococcus aureus [27] = experiment: Antibacterial activity against vancomycin-resistant Staphylococcus aureus VRS1 assessed as change in MIC by agar dilution method after serial passages in presence of antibiotic relative to control; assay type: functional; outline: as §5
# [28] = tested on: Staphylococcus epidermidis; experiment: Antibacterial activity against coagulase-negative Staphylococcus epidermidis 345 assessed as change in MIC by agar dilution method after serial passages in presence of antibiotic relative to control; assay type: functional; outline: as §3
# [29] = tested on: Staphylococcus epidermidis; experiment: Antibacterial activity against methicillin-resistant coagulase-negative Staphylococcus epidermidis 197 after 50 passages by agar dilution method; assay type: functional
# Outline: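 Daily serial passage for up to 50 days at 35°C for 24 h in 1 ml MHB. Each transfer used 10 µl from the tube nearest the MIC (1–2 dilutions below) with the same turbidity as the drug-free control. MICs were measured by agar dilution, with changes given as log2 steps.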
# [30] = tested on: Staphylococcus epidermidis; experiment: Antibacterial activity against coagulase-negative Staphylococcus epidermidis 345 by agar dilution method; assay type: functional; outline: as §4
# Staphylococcus aureus [31] = experiment: Antibacterial activity against methicillin-resistant Staphylococcus aureus 507 by broth macrodilution method; assay type: functional
# [32] = tested on: Staphylococcus epidermidis; experiment: Antibacterial activity against coagulase-negative Staphylococcus epidermidis 225 by agar dilution method; assay type: functional; outline: as §4
# [33] = tested on: Staphylococcus epidermidis; experiment: Antibacterial activity against coagulase-negative Staphylococcus epidermidis 051 assessed as change in MIC by agar dilution method after serial passages in presence of antibiotic relative to control; assay type: functional; outline: as §3
# Staphylococcus aureus [34] = experiment: Antibacterial activity against Staphylococcus aureus 145 assessed as change in MIC by agar dilution method after serial passages in the absence of antibiotic relative to control; assay type: functional; outline: as §1
SMILES,MIC (Staphylococcus aureus [1]),MIC [2],MIC50 (Staphylococcus aureus [3]),MIC90 (Staphylococcus aureus [3]),fold change (FC) (Staphylococcus aureus [4]),MIC50 [5],MIC90 [5],fold change (FC) (Staphylococcus aureus [6]),MIC (Staphylococcus aureus [7]),MIC (Staphylococcus aureus [8]),MIC50 [9],MIC90 [9],MIC [10],MIC [11],fold change (FC) [12],MIC (Staphylococcus aureus [13]),MIC [14],MIC50 (Staphylococcus aureus [15]),MIC90 (Staphylococcus aureus [15]),fold change (FC) [16],further results
COc1cc(Cc2cnc(N)nc2N)cc(/C=C/C(=O)N2N=Cc3ccccc3C2c2cnc(N(C)C)nc2)c1OC (stereo not drawn),0.03 µg/mL,128 µg/mL,0.03 µg/mL,0.125 µg/mL,8,0.06 µg/mL,0.5 µg/mL,0,≤ 0.008 µg/mL,0.5 µg/mL,0.125 µg/mL,0.5 µg/mL,0.06 µg/mL,0.25 µg/mL,-6,0.5 µg/mL,0.06 µg/mL,0.03 µg/mL,0.25 µg/mL,10,MIC [17]: 0.06 µg/mL; MIC90 [18]: 0.03 µg/mL; MIC [19]: 8 µg/mL; fold change (FC) [20]: -7; fold change (FC) [21]: 1; MIC (Staphylococcus aureus [22]): 0.25 µg/mL; fold change (FC) (Staphylococcus aureus [23]): 10; MIC (Staphylococcus aureus [24]): 8 µg/mL; MIC50 [25]: 0.016 µg/mL; MIC90 [25]: 0.03 µg/mL; fold change (FC) [26]: -1; fold change (FC) (Staphylococcus aureus [27]): 10; fold change (FC) [28]: 12; MIC [29]: 0.125 µg/mL; MIC [30]: 0.06 µg/mL; MIC (Staphylococcus aureus [31]): 0.125 µg/mL; MIC [32]: 0.25 µg/mL; fold change (FC) [33]: 11; fold change (FC) (Staphylococcus aureus [34]): 0
COc1cc(Cc2cnc(N)nc2N)cc(/C=C/C(=O)N2N=Cc3ccccc3C2c2cnc(N3CCOCC3)nc2)c1OC (stereo not drawn),0.03 µg/mL,128 µg/mL,0.03 µg/mL,0.25 µg/mL,6,0.06 µg/mL,0.5 µg/mL,0,≤ 0.008 µg/mL,1 µg/mL,0.125 µg/mL,1 µg/mL,0.25 µg/mL,0.25 µg/mL,-6,1 µg/mL,0.125 µg/mL,0.03 µg/mL,0.25 µg/mL,10,MIC [17]: 0.06 µg/mL; MIC90 [18]: 0.06 µg/mL; MIC [19]: 8 µg/mL; fold change (FC) [20]: -7; fold change (FC) [21]: 4; MIC (Staphylococcus aureus [22]): 0.25 µg/mL; fold change (FC) (Staphylococcus aureus [23]): 9; MIC (Staphylococcus aureus [24]): 2 µg/mL; MIC50 [25]: 0.03 µg/mL; MIC90 [25]: 0.06 µg/mL; fold change (FC) [26]: -1; fold change (FC) (Staphylococcus aureus [27]): 8; fold change (FC) [28]: 6; MIC [29]: 1 µg/mL; MIC [30]: 0.06 µg/mL; MIC (Staphylococcus aureus [31]): 0.25 µg/mL; MIC [32]: 0.25 µg/mL; fold change (FC) [33]: 7; fold change (FC) (Staphylococcus aureus [34]): 0
